# The list is not random: actives were taken first. Their share in the collection is about 8.2%.
# HePTP inhibitor – inhibitors of human HePTP phosphatase | AID 521 | hit rate 0.64% among 110,000 | recombinant HePTP phosphatase activity, OD absorbance | inhibition, % at 20 µM; in the data active means inhibition above about 50%;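 further: plate controls were vehicle for no effect and reference inhibitor for full effect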
# RORA act – activates the human nuclear receptor RORA; CHO-K1 Gal4-RORA LBD luciferase reporter, luminescence; percent increase over mock-subtracted basal signal; P35398; activation, % at 10 µM; AID 560; hit rate 1.5% among 65,000;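 active means activation above the mean of all tested compounds plus 3 SD, cut at about 49% in these data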;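 further: 0% = DMSO-treated RORA cells and 100% = added signal equal to DMSO minus mock-transfected cells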
# Target sequence (P35398 whole entry, looked up, the tested form may be a part): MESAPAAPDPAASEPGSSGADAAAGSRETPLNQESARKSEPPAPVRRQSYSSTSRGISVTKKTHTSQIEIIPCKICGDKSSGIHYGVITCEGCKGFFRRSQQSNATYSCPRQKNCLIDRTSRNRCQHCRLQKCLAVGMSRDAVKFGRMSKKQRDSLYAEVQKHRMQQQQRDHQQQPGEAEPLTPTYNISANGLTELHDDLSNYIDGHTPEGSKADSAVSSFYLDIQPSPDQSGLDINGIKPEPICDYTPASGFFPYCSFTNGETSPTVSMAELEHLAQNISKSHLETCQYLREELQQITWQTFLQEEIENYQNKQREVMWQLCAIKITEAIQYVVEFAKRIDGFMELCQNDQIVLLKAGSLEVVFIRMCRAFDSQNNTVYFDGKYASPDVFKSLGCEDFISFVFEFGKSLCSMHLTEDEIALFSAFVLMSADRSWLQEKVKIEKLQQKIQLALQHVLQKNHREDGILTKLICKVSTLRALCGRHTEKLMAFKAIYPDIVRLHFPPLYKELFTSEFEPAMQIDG
# D1 mod – allosteric modulators of human D1 dopamine receptor; HEK293 D1, CRE-luciferase, dopamine EC30 potentiation; actives deviate in either direction; AID 641; B-score at 10 µM; P21728; hit rate 5.9% among 58,000;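 active means luminescence count or its row- and column-corrected plate score outside the 99.7% band of the plate's sample wells, on either side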
# M1 antagonist – M1 muscarinic receptor (rat) antagonism; hit rate 3.4% among 64,000; B-score at 10 µM; AID 628; CHO-M1 cells, Fluo-4 calcium, ACh EC80 antagonist mode; active compounds read low;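 active means calcium fluorescence response, raw or row-and-column corrected B-score, differing from the plate sample mean either way at a set confidence level, mostly lower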
# SF-1 act – activates the human nuclear receptor SF-1. CHO-K1 Gal4-SF-1 LBD luciferase reporter; % increase over DMSO SF-1-specific signal. activation, % at 10 µM. hit rate 1.9% among 65,000;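 active means activation above the mean activation of all tested compounds plus 3 SD, cut at about 50% in these data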
#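 Material: Transient Gal4-SF-1 LBD reporter, CHO-K1 | Input: 4,000 cells/well | Dosing: One dose, 10 µM compound, 1% DMSO | Incubation: 20 h compound treatment, 37 °C | Detection: SteadyLite luciferase luminescence | Evaluation: Percent activation relative to DMSO median and mock-transfected background | Benchmarks: DMSO-treated SF-1-transfected cells as negative, DMSO-treated mock-transfected cells lacking SF-1 as background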
# M1 ag – agonists of M1 muscarinic receptor; CHO-M1 cells, Fluo-4 calcium fluorescence, agonist mode; active compounds read high; B-score at 10 µM; hit rate 3% among 64,000; AID 626;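 active means fluorescence rise, raw or as B-score row- and column-corrected plate score, outside the 99.7% band of its plate's samples, either direction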
# Starred values were filed as active, the others as inactive; · = no result shown.
SMILES,HePTP inhibitor,RORA act,D1 mod,M1 antagonist,SF-1 act,M1 ag
COc1ccc(S(=O)(=O)N2CCCC(C(=O)NC3CCCCC3)C2)cc1 (stereo not given),2.0,0.4,0.0171,1.33,-5.4,-0.605
Cc1cccc(-n2ncc3c(NCc4ccccc4)ncnc32)c1,3.3,78.1*,-0.787,-1.53,82.3*,-0.453
CCc1ccc(CCC(=O)Nc2ccc(C)c(C)c2)o1,7.0,18.9,-0.0789,-0.428,55.5*,0.339
Cn1c(=O)cc(OCC(=O)N2CCCc3ccccc32)c2ccccc21,5.0,-13.8,-0.726,0.194,-4.7,2.35
COc1ccccc1C(=O)Nc1nnn(C)n1,4.0,-14.5,·,0.488,-13.7,0.106
O=C(Nc1nc2ccc(S(=O)(=O)N3CCCC3)cc2s1)c1cccs1,7.1,51.8*,0.319,-0.97,36.9,-1.41
O=C(NC1CCCCCC1)C1c2ccccc2C(=O)N1CCCN1CCOCC1 (stereo not given),-2.8,9.4,-0.617,0.343,11.0,0.936
CC(=O)Nc1nc2cc3c(cc2s1)OCO3,-8.4,71.8*,-1.29,0.278,38.7,-0.111
CCOc1cc(-c2c(C#N)c(N)nc3c2CCCC3)ccc1O,0.4,12.8,3.86,-0.0182,1.6,-0.215
COc1ccc(CCNC(=O)c2ccc(C#Cc3ccccc3)cc2)cc1OC,2.4,·,·,·,·,·
c1ccc(-n2ncc3c(NCCN4CCCCC4)ncnc32)cc1,3.6,40.0,-0.725,-2.06,68.8*,-0.576
COC(=O)c1ccc(NC(=O)Cn2nc(C)c3ccccc3c2=O)cc1,69.2*,·,·,·,·,·
CC1CCCN(S(=O)(=O)c2ccc3c(c2)CCN3C(=O)C2CCC2)C1 (stereo not given),-2.2,-12.9,-4.08*,1.47,3.6,-1.14
CC(=O)NC1=NC(=O)/C(=C\c2ccc(Br)o2)S1,101.5*,·,·,·,·,·
C=CCNC1=C(Cl)C(=O)N(c2cccc(Cl)c2Cl)C1=O,-1.0,·,·,·,·,·
CCc1ccc(N2C(=O)NC(=O)/C(=C\c3ccc(O)c(OC)c3)C2=O)cc1,-2.2,·,·,·,·,·
CC(C)Cn1c(N)c(C(=O)NCC2CCCO2)c2nc3ccccc3nc21 (stereo not given),14.4,-11.1,·,0.177,-4.8,0.323
CS(=O)(=O)N1CCC(c2noc(-c3ccc(C(F)(F)F)cc3)n2)CC1,0.3,7.3,-1.46,-0.0242,9.8,-0.476
Cn1c(=O)n(Cc2ccccc2)c(=O)c2c1nc1n2CCCN1Cc1ccccc1,5.8,3.8,0.00533,2.9*,9.8,0.439
CC(=O)Nc1ccc(OC(=O)c2c(F)cccc2F)cc1,89.5*,·,·,·,·,·
Cc1cccc2cc(CN(Cc3nnnn3Cc3ccco3)C3CCCC3)c3nnnn3c12,-2.1,11.9,1.52,2.41*,9.5,-0.394
O=C1CCCCCN1Cc1nnc(SCc2nc3ccccc3s2)n1-c1ccccn1,-5.6,60.7*,1.05,-0.133,78.7*,0.00468
Cc1cc(N2CCN(c3ccccc3)CC2)nc(-c2ccc(Br)cc2)n1,-13.6,·,·,·,·,·
O=C(C(Sc1ccccc1)c1ccccc1)N1CCCC1 (stereo not given),102.1*,·,·,·,·,·
O=c1cc(CSc2ccc(S(=O)(=O)N3CCCCC3)cn2)nc2sccn12,-3.7,-7.9,-4.52*,0.889,-8.2,0.742
SMILES,HePTP inhibitor,RORA act,D1 mod,M1 antagonist,SF-1 act,M1 ag
CN1CCN(CCCC(=O)c2ccc(F)cc2)CC1,3.8,-25.8,-1.65,2.38,23.3,-0.435
Cc1ccc(N=C2NC(=O)/C(=C/c3ccc(O)c([N+](=O)[O-])c3)S2)cc1Cl,102.3*,·,·,·,·,·
CS(=O)(=O)N(CC(=O)N1CCCC1)c1cccc(Cl)c1,6.9,-17.7,-0.226,·,17.0,·
CCc1ccc(NC(=O)c2cnc3n(c2=O)CCS3)cc1,7.4,39.9,-2.49,-0.304,49.5*,0.685
COc1ccccc1-c1nc(-c2ccccn2)no1,4.4,-50.4,-7.43*,-0.0629,-32.2,-0.0756
Cc1cc(C)n2c(SCC(=O)NCc3ccco3)nnc2n1,6.3,-19.4,-0.603,-1.87,0.3,-0.338
CCOc1ccc(C(=O)Nc2ccc(NC(=O)c3ccco3)c(OC)c2)cc1[N+](=O)[O-],103.6*,·,·,·,·,·
Cc1nc2cc(NC(=O)NCCC3=CCCCC3)ccc2o1,-7.9,72.8*,-0.705,0.0049,46.4,0.248
O=C(Nc1ccc(N2CCOCC2)cc1)c1cnsn1,-7.4,-68.8,-6.75*,-0.0891,-68.7,0.00443
NNc1ccc(/C=C/c2ccc(NN)cc2S(=O)(=O)O)c(S(=O)(=O)O)c1,94.3*,·,·,·,·,·
Cc1nc(-c2ccc3c(c2)OCO3)cs1,-9.2,0.5,·,0.771,1.3,-0.673
O=c1c2c(nc3cc(-c4ccc(F)cc4)[nH]n13)CCCC2,5.3,-1.7,-5.29*,-0.329,-24.9,-0.66
Nc1ccc(C(=O)Nc2nc3ccccc3s2)cc1,0.7,·,-6.56*,-0.366,·,0.176
CCOC(=O)C1CCN(C(=O)C2CCN(S(=O)(=O)c3cccc4cccnc34)CC2)CC1,11.9,8.1,·,0.0802,-5.5,-0.626
COc1ccc(Nc2cc(C(=O)NCCCN3CCN(C)CC3)c3ccccc3n2)cc1OC,-10.6,26.1,-0.582,1.06,11.9,0.00589
CCC(=O)Oc1ccc2c(=O)c(-c3ccccc3)coc2c1,-5.2,·,·,·,·,·
O=C(O)c1ccc(NC(=S)N/C(=N/S(=O)(=O)c2ccc(Cl)cc2)c2ccccc2)cc1,-18.7,·,·,·,·,·
COCC(=O)n1nc(-c2ccccc2)nc1NCc1ccc(F)cc1,0.7,18.7,·,-0.0113,12.7,-0.0895
Cc1c(Cl)cccc1N=C1NC(=O)/C(=C/c2ccc(-c3ccccc3C(=O)O)o2)S1,98.2*,·,·,·,·,·
Cc1ccc2nc(NC(=O)CN(C)S(=O)(=O)c3cccc4nsnc34)sc2c1,-2.2,35.9,-0.734,0.645,-4.3,0.0989
CCOc1ccccc1NC(=O)C(=O)NCc1cccnc1,-1.5,·,·,·,·,·
c1ccc(NC2=Nc3ccccc3CS2)cc1,-10.0,89.4*,0.641,0.0944,24.1,0.619
Cc1ccc(C)c(N(CC(N)=O)S(C)(=O)=O)c1,7.3,7.1,1.03,2.14*,-18.4,0.0671
C/C(NC(=O)c1ccccc1)=C1/C(=O)CC2C1C2(C)C (stereo not given),3.7,68.1*,0.0372,-0.0833,30.1,-0.735
COC(=O)c1cc(C(=O)N2CCN(C)CC2)cc([N+](=O)[O-])c1,2.3,·,·,·,·,·
CSc1ccc(/C=N/n2nnnc2N)cc1,-4.3,51.3*,-0.45,·,25.2,·
CC1=C(C(=O)OC2CCCC2)C(c2ccccc2)C2=C(CC(C)(C)CC2=O)N1 (stereo not given),-5.5,·,·,·,·,·
O=C(Nc1ccc2c(c1)CCC2)c1cnccn1,6.9,16.7,-1.16,-0.268,55.2*,0.508
Cc1cccc(-n2ncc3c(NCc4ccco4)ncnc32)c1,5.1,71.7*,·,0.0593,93.2*,0.452
COc1ccc(NC(=O)c2cnc3ccccn3c2=O)cc1OC,-2.3,52.8*,0.139,0.205,18.1,-1.73
